The text below walks through data of the EternaBench riboswitch data.

For this data set, the system named is MS2 coat protein. Briefly: apparent Kd, MS2 coat protein; higher = weaker binding; RNA-MaP array; theophylline 2 mM where present. An outline of the steps: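 Designs were transcribed by stalled E. coli RNA polymerase on Illumina sequencing-chip clusters. They were titrated with SNAP-549-labelled MS2 coat protein from 0.7 or 1.5 nM, doubling to 3 µM, in 100 mM Tris-HCl pH 7.5, 80 mM KCl, 4 mM MgCl2, BSA, DTT, yeast tRNA and Tween-20, without and then with constant ligand. The apparent Kd is the median of filtered per-cluster fits after normalisation of green signal to red-channel RNA signal and control-cluster median Fmax.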

Setting [1] is: designed as: OFF switch for theophylline, no ligand.
Setting [2] is: ligand present: theophylline, designed as: OFF switch for theophylline.
The mark [3] stands for this setting: designed as: ON switch for theophylline, no ligand.
The mark [4] stands for this setting: ligand present: theophylline, designed as: ON switch for theophylline.

Turning to “UUUUUCGCGUUUGAUACCAGCAGAGUUGUUCUGGUCUGGUACAUGAGGAUCACCCAUGUCUGCCCUUGGCAGCAAACGGGAGAAG”, the apparent Kd (as a rule, a dissociation constant that holds for the conditions of the assay) was found to be 11.5 nM under setting [1] and 14.7 nM under setting [2].

As for “AUGUCGUUGAAUAUAGCGGCUUGGUGUGAUACCAGAAUGAUCUAAUUCCCUUGGCAGCAUUACAUGAGGAUCACCCAUGUUUAGG”, the “apparent Kd” value came to 25.2 nM under setting [3] and 29.2 nM under setting [4].

As for “ACGUCCGGAUUAAUCGUGGGCAUGGUCGAUACCAGUAUUUUAAUCUACCCUUGGCAGCGACAUGAGGAUCACCCAUGUGCGAUGA”, the “apparent Kd” value is, setting by setting: under setting [1], 16.7 nM; under setting [2], 30.9 nM.

“AACAAUGCACAUGAGGAUCACCCAUGUGAUACCAGCCGCAACAUAGGCCCUUGGCAGCAUGUGGGUAUAGAACGAUUUGGCUGAA”: the “apparent Kd” value is, setting by setting: under setting [1], 45.9 nM; under setting [2], 78.3 nM.

On to “UCGUGUAUAUCGGAUACCAGUGAAAACGAUACAUGAGGAUCACCCAUGUGAGUUGAUGUACACCCUUGGCAGCUGUAUAUAUCUA”, for which the “apparent Kd” value under setting [3] worked out at 19.3 nM.

In the case of “UUAUAUAUACAUGAGGAUCACCCAUGUGAUACCAGCCUGGAAACAGGCCCUUGGCAGCACAAAUACUCCAGAAAAUAUAAUAAAU”, the “apparent Kd” value under setting [1] was found to be 26.7 nM and the “apparent Kd” value under setting [2] is 199 nM.

As to “GCAUGCGAUACCGAUACCAGCUACUCCAUGGCGCUCCACAUGAGGAUCACCCAUGUAAAUAGCCCUUGGCAGCGGUAUUGAGAUG”, the “apparent Kd” value under setting [1] was found to be 22.7 nM and the “apparent Kd” value under setting [2] stood at 315 nM.

Take “AGAUUACAUGUUUUAAUACGGAAAACUGAUACCAGUGUAUCUAUUCACCCUUGGCAGCAGCAACAUGAGGAUCACCCAUGUAUUA”: the “apparent Kd” value is 19.2 nM under setting [3] and 19.2 nM under setting [4].

Turning to “AGCGGAACGGAAGGGUCCCGAAAUUGUGAUACCAGCCUUGAAUCCGGCCCUUGGCAGCACAUGAGGAUCACCCAUGUACUGCGGU”, the “apparent Kd” value under setting [1] amounted to 13 nM and the “apparent Kd” value under setting [2] turned out to be 45 nM.

For the sequence “ACAUGAGGAUCACCCAUGUCACGGCACGAUACCAGCUGAUGCGGUGGCCCUUGGCAGCGUGACGUUUGGUCCCGCGGAUGACACG”, the “apparent Kd” value by setting is: under setting [3], 200 nM; under setting [4], 117 nM.

For “ACCUCACUCUCUGAUACCAGCUAACAACAUGAGGAUCACCCAUGUCAGACUUGUAUUGAUAGCCCUUGGCAGCAGAGGUAACUGC”, the “apparent Kd” value reads like this: under setting [1], 16.2 nM; under setting [2], 31.3 nM.

Regarding “ACAUUAGUUGGCGAUACCAGCUAUAGGCCUUCUGGGCGACAUGAGGAUCACCCAUGUGAUGGCCCUUGGCAGCGCUGAUUGAUGU”, the “apparent Kd” value stood at 151 nM under setting [3] and 41.4 nM under setting [4].

Turning to “GUAUGGAAACAUACUAGGGUAUCAUGAGAUACCAGUACAGAAAUGUACCCUUGGCAGCUCAAGCAUACAUGAGGAUCACCCAUGU”, the “apparent Kd” value reads like this: under setting [1], 16.4 nM; under setting [2], 27.1 nM.

In the case of “UAUAUAUAUAUGGAUACCAGCAGAGAAAACGUUUAUCCUAACAUGAGGAUCACCCAUGUAUGCCCUUGGCAGCUGUGUAUAUAUA”, the “apparent Kd” value under setting [1] came to 22.2 nM and the “apparent Kd” value under setting [2] was 26.8 nM.

Regarding “AAACUGGGUGUAAAAUAAAUAAUCACUGAUACCAGACUAUGAGAUGUCCCUUGGCAGCAGAAACAUGAGGAUCACCCAUGUAAUA”, the “apparent Kd” value under setting [1] was 17.9 nM and the “apparent Kd” value under setting [2] amounted to 21.2 nM.

Take “ACAUGAGGAUCACCCAUGUUCCUCGCCGAUACCAGUGAAGAAGAACGCCCUUGGCAGCGGAAAGAAUAUUUUGGAGAUGAGAUAU”: the “apparent Kd” value under setting [1] was 204 nM and the “apparent Kd” value under setting [2] is 270 nM.

Turning to “UUAGAUAUGACAGAUACCAGCGUGUUAUAAAACAUGAGGAUCACCCAUGUAGUGAUCGAGCGCCCUUGGCAGCUGGUGUGUUUGG”, the “apparent Kd” value was determined as 69.6 nM under setting [3] and 208 nM under setting [4].

For “UGUAACAUGAGGAUCACCCAUGUGAGUGAUACCAGAUUAGUAUUAGUCCCUUGGCAGCACAUUGGGCGAGUGUAUAGUCUAUGCG”, the “apparent Kd” value under setting [3] worked out at 154 nM.

With “AGUGUUAUAACUGAUACCAGACUUUUGCUUAUACAUGAGGAUCACCCAUGUAAAAUGGUUGUCCCUUGGCAGCAGAAGUUACACA”, the “apparent Kd” value stood at 69.1 nM under setting [3] and 327 nM under setting [4].

As to “AUAUGAUCAUGUGAUACCAGAAAUGGUAUUCCUCGCUGGAUUACAUGAGGAUCACCCAUGUUCCCUUGGCAGCAUAUGAUCAUAU”, the “apparent Kd” value under setting [1] came to 21.4 nM and the “apparent Kd” value under setting [2] came out at 269 nM.

On to “AUAGUCUAGAGUGAUACCAGACUACAUGAGGAUCACCCAUGUAUCUUUUGGUUAUCAUGUGUCCCUUGGCAGCACGCAUGUAUAG”, for which the “apparent Kd” value runs as follows: under setting [1], 10.1 nM; under setting [2], 24.5 nM.

Take “CAUGGGUGGGUGCUGCCACCCAUUGGUGAUACCAGCAUCGAAAGAUGCCCUUGGCAGCACCAACAUGAGGAUCACCCAUGUAAUA”: the “apparent Kd” value reads like this: under setting [3], 118 nM; under setting [4], 320 nM.

For “AAUAAUCUAGGUGAUACCAGCUCAACAUGAGGAUCACCCAUGUACUCAUGUAGAGUUGAGAGCCCUUGGCAGCACCUAGAUAAUA”, the “apparent Kd” value is, setting by setting: under setting [3], 553 nM; under setting [4], 74.9 nM.

For the sequence “AGUACUCGAACGGAUACCAGCCGGACAUGAGGAUCACCCAUGUCCUACCAUGUCUCGGUUGGCCCUUGGCAGCCGUUCGUGUACA”, the “apparent Kd” value under setting [3] stood at 83.4 nM and the “apparent Kd” value under setting [4] was determined as 234 nM.

“ACUAGUUGUGCAGAUACCAGACAUGAGGAUCACCCAUGUUUGGGAUCUUCGGAUCUUCCUGUCCCUUGGCAGCUGUACAUCUAGA”: the “apparent Kd” value under setting [1] was 85 nM and the “apparent Kd” value under setting [2] came to 22.5 nM.

As for “AAUAACAUGAGGAUCACCCAUGUAAAAGAUACCAGAGUGAUGAUCCUCCCUUGGCAGCUUAAUAACGCUAUUGAUUACAAUAGCG”, the “apparent Kd” value under setting [3] came to 46.4 nM and the “apparent Kd” value under setting [4] was determined as 108 nM.

“ACAUGAGGAUGGGAUACCAGAUACAUGAGGAUCACCCAUACAUGAGGAUCACCCAUGUCCGUCCCUUGGCAGCCCAACAUGAGGA”: the “apparent Kd” value is, setting by setting: under setting [1], 169 nM; under setting [2], 506 nM.

With “GAGCUGAUGUAGAGCGAAUAUACGAGAGAUACCAGUACAGAAAUGUACCCUUGGCAGCUCAACUUUACAUGAGGAUCACCCAUGU”, the “apparent Kd” value runs as follows: under setting [1], 13.8 nM; under setting [2], 15.3 nM.

As to “UGUUUGGUGCGCGAGUGUUGGAUAAUUGAUACCAGUGUAGAAGUGCGCCCUUGGCAGCGAAUCCUAACAUGAGGAUCACCCAUGU”, the “apparent Kd” value turned out to be 46.1 nM under setting [3] and 57.8 nM under setting [4].

With “AGCGAGAUCCGUGAUACCAGCUACAUGAGGAUCACCCAUGUGAGCGCGAAAGUGCUGUGUAGCCCUUGGCAGCACAGUGGAUCUC”, the “apparent Kd” value is, setting by setting: under setting [1], 10 nM; under setting [2], 43.2 nM.

“AAGGUGAUCCCAGAUACCAGCUCAACAUGAGGAUCACCCAUGUACGGGACGAAAGUCCCGGGCCCUUGGCAGCUGGGUUGCCAAG”: the “apparent Kd” value runs as follows: under setting [3], 193 nM; under setting [4], 123 nM.

Take “AAUAACAUGAGGAUCACCCAUGUAAAAGAUACCAGAUGCAUGAUGAUCCCUUGGCAGCUUAAAACGCGAUUGAUUACAAUCGCGA”: the “apparent Kd” value is, setting by setting: under setting [3], 33.3 nM; under setting [4], 107 nM.

Consider “UCACGUGGGAAUGAUACCAGCCACAUGAGGAUCACCCAUGUGCAUGGUGUGAGCUUCACGGGCCCUUGGCAGCAUUUCAAGUCGC”, for which the “apparent Kd” value under setting [1] worked out at 48 nM and the “apparent Kd” value under setting [2] was 69.5 nM.

For “CAGAGCUACCGGGAUACCAGAAAUGGUAUUCCUUAAUUUCUUACAUGAGGAUCACCCAUGUUCCCUUGGCAGCUUGGUAGCUCUG”, the “apparent Kd” value under setting [1] amounted to 86.4 nM and the “apparent Kd” value under setting [2] was determined as 385 nM.

In the case of “CAUACUUUAGUAUGUUAUGUGGACAGUGAUACCAGAUACGAAAGUAUCCCUUGGCAGCACAACAUGAGGAUCACCCAUGUAUUUU”, the “apparent Kd” value turned out to be 23 nM under setting [3] and 13.6 nM under setting [4].
